A selection: hits, their analogues and other compounds. The true share with any hit is near 3.7%.
KCNQ1 block: blocks the human KCNQ1 potassium channel; CHO-K1 KCNQ1, FluxOR thallium flux fluorescence; active compounds read high; actives 1.3% (n = 310,000); B-score at 10 µM; P51787;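 active means compounds whose thallium flux B-score, printed positive for inhibition, exceeds three library SD while starting fluorescence stays within three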;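 further: channel opened by potassium depolarization with thallium stimulus after 20 min compound exposure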
Kir21 inh: inhibitors of mouse Kir2.1 inward-rectifier potassium channel. P35561. HEK293-Kir2.1, FluxOR thallium flux fluorescence; active compounds read low. B-score at 10 µM. actives 0.85% (n = 310,000). AID 1672;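 active means fluorescence ratio B-score at or below minus 3 SD of library scores, with starting-brightness B-score within 2 SD, cut at about -4.2 in these data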;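 further: channel flux triggered by added potassium and thallium sulfate stimulus; B-score of peak minus minimum fluorescence over baseline after thallium stimulus; more negative B-score means stronger Kir2.1 block with less thallium influx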
Target sequence (P35561 whole entry, looked up): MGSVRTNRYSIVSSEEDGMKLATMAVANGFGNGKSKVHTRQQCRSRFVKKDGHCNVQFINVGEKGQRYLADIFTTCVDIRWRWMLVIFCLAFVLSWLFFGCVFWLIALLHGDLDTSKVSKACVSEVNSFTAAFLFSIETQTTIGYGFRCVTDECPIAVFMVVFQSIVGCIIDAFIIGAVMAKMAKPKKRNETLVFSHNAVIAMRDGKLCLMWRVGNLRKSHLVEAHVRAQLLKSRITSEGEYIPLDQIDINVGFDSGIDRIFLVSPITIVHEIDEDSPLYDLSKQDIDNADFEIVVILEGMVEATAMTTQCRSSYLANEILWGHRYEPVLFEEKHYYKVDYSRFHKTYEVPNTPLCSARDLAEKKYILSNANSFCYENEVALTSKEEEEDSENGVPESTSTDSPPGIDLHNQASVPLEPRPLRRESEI
KCNQ1 pot: potentiators or activators of human KCNQ1 potassium channel. AID 2648. CHO-K1 KCNQ1, thallium flux FluxOR fluorescence; active compounds read high. actives 0.35% (n = 310,000). B-score at 10 µM. P51787;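 active means fluorescence ratio B-score, a plate-corrected score, at least three library SD, with initial intensity B-score within 5 SD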
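Assay system: CHO-K1 cells stably expressing KCNQ1. Medium: assay buffer for compound exposure, DMSO matched across wells. Timing: 37 °C overnight plating, 90-min dark dye load, 20-min compound pretreatment. Signal: kinetic FluxOR fluorescence, 10 s baseline plus 110 s post-stimulus.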
KCNK3 block: human KCNK3 channel inhibition, primary screen; O14649; CHO-KCNK3 thallium flux, FluxOR fluorescence; active compounds read low; B-score at 10 µM; actives 0.84% (n = 340,000);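 active means B-score under library mean minus 4 SD, starting fluorescence ratio at most library mean plus 5 SD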;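 further: more negative B-score means stronger inhibition of thallium flux through KCNK3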
hERG rescue: shields human hERG channel from block by proarrhythmic agents; CHO-hERG, FluxOR thallium flux, dofetilide IC70 present; activation (rescue from dofetilide block), less the hit threshold, % at 10 µM; actives 0.51% (n = 310,000);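 active means activation above the mean of controls blocked by dofetilide plus 5 SD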;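 further: thallium influx through hERG after potassium depolarization seen as dye fluorescence rise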
KCNK9 block: human KCNK9 channel inhibition; HEK293 KCNK9, FluxOR thallium flux fluorescence; active compounds read low; B-score at 10 µM; actives 1.2% (n = 310,000); Q9NPC2;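 active means ratio B-score over 3 SD below the library mean, with starting fluorescence within 5 SD of its mean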;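 further: negative B-score means less thallium flux so channel inhibition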
KCNK3 confirm: confirmation of human KCNK3 two-pore domain potassium channel inhibitors. shares compounds with KCNK3 block. CHO-KCNK3 thallium flux, FluxOR fluorescence; 0% buffer, 100% carvedilol maximal block. ratio percent of control, % at 10 µM. actives 99% (n = 2,400). AID 651638;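 active means ratio percent of control, averaged over triplicates, above buffer control mean plus 5 SD, cut at about 64% in these data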;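 further: ratio is the fluorescence rise from min to max over baseline after thallium stimulus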
KCNK3 uninduced: activity in cells without induced KCNK3 expression; thallium flux ratio (lower = more inhibition) at 10 µM; AID 651747; non-induced KCNK3 parental cells, FluxOR thallium flux; active compounds read low; shares compounds with KCNK3 block; actives 40% (n = 2,400);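 active means thallium flux ratio, averaged over three wells, more than 5 SD below the buffer control mean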;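 further: host cells are CHO cells without KCNK3 induction; ratio is peak minus trough fluorescence over baseline then normalized to buffer controls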
Starred values were filed as active, the others as inactive.

What do the screens show for `COCCn1c(SCC(=O)NC2CCCC(C)C2C)nc2ccccc2c1=O` (stereo not drawn)?
KCNK3 block: inactive

What do the screens show for `Cc1nc(-c2ccccc2)sc1C(=O)CSc1ccc(F)cc1`?
KCNQ1 block: inactive; Kir21 inh: 3.38; KCNQ1 pot: inactive; KCNK3 block: -12.6*; hERG rescue: -12.4; KCNK9 block: inactive; KCNK3 confirm: 96.3*; KCNK3 uninduced: inactive

Results for CN(Cc1ccc(F)cc1)C(=O)c1cccc(S(=O)(=O)N2CCN(Cc3ccccc3)CC2)c1 ?
KCNQ1 block: inactive; Kir21 inh: -0.01; KCNQ1 pot: inactive; KCNK3 block: inactive; hERG rescue: -10.2; KCNK9 block: inactive

What do the screens show for `CCCN(CCC)c1nc(C#N)nc(N(CCC)CCC)n1`?
KCNQ1 block: inactive; Kir21 inh: -0.91; KCNQ1 pot: inactive; KCNK3 block: -11.2*; hERG rescue: -19.2; KCNK9 block: inactive; KCNK3 confirm: 101.7*; KCNK3 uninduced: inactive

What do the screens show for `Cc1ccc(NC(=O)c2cccs2)cc1NC(=O)c1ccco1`?
KCNQ1 block: inactive; Kir21 inh: 0.1; KCNQ1 pot: inactive; KCNK3 block: -8.81*; hERG rescue: -6.3; KCNK9 block: inactive; KCNK3 confirm: 105.0*; KCNK3 uninduced: inactive

Results for CCCCn1nc(NC(=O)c2cccs2)c2cc3ccccc3nc21 ?
KCNQ1 block: inactive; Kir21 inh: 0.29; KCNQ1 pot: inactive; KCNK3 block: -9.53*; hERG rescue: -30.3; KCNK9 block: inactive; KCNK3 confirm: 117.7*; KCNK3 uninduced: 0.14*

Results for CCOC(=O)c1ccc(NC2c3ccccc3C(=O)N2c2cccnc2)cc1 (stereo not drawn) ?
KCNQ1 block: inactive; Kir21 inh: -2.14; KCNQ1 pot: inactive; KCNK3 block: -9.71*; hERG rescue: -11.7; KCNK9 block: inactive; KCNK3 confirm: 112.0*; KCNK3 uninduced: inactive

Results for CCOC(=O)c1c(NC(=O)C2COc3ccccc3O2)sc(C)c1C (stereo not drawn) ?
KCNQ1 block: inactive; Kir21 inh: -0.91; KCNQ1 pot: inactive; KCNK3 block: -8.82*; hERG rescue: -5.3; KCNK9 block: inactive; KCNK3 confirm: 107.3*; KCNK3 uninduced: 0.141*

What do the screens show for `Cc1ccc(S(=O)(=O)N2CCCCC2)cc1C(=O)N(C)CC(=O)Nc1ccc(Cl)c(C(F)(F)F)c1`?
KCNQ1 block: inactive; Kir21 inh: -0.22; KCNQ1 pot: inactive; KCNK3 block: inactive; hERG rescue: -15.1; KCNK9 block: inactive

What do the screens show for `COc1cc2nc(Nc3ccc(C)c(C)c3)nc(N)c2cc1OC`?
KCNQ1 block: inactive; Kir21 inh: -4.7*; KCNQ1 pot: inactive; KCNK3 block: -9.26*; hERG rescue: -15.7; KCNK9 block: inactive; KCNK3 confirm: 114.3*; KCNK3 uninduced: inactive

How did CCC(C)Sc1ccc([C@@H]2[C@H]3C(=O)N(CC)C(=O)[C@H]3[C@]3(C(=O)OC)CCCCN23)cc1 (stereo partly drawn) do in these assays?
KCNK3 block: inactive

Results for CCOC(=O)c1cc(C#N)c(SCc2cccc3ccccc23)nc1C ?
KCNQ1 block: inactive; Kir21 inh: 0.57; KCNQ1 pot: inactive; KCNK3 block: inactive; hERG rescue: -6.6; KCNK9 block: inactive

Results for COCCNCC1C(Oc2ccc(Cl)cc2)C(=O)N1c1ccccc1C (stereo not drawn) ?
KCNQ1 block: inactive; Kir21 inh: 0.53; KCNQ1 pot: inactive; KCNK3 block: inactive; hERG rescue: -5.7; KCNK9 block: inactive

How did CC1(C(=O)Nc2cccc(C(F)(F)F)c2)CO1 (stereo not drawn) do in these assays?
KCNQ1 block: inactive; Kir21 inh: 0.74; KCNQ1 pot: inactive; hERG rescue: -11.2; KCNK9 block: inactive

Results for CC(C)Cn1c(SCc2nc3ccccc3c(=O)[nH]2)nc2ccccc2c1=O ?
KCNQ1 block: inactive; Kir21 inh: -0.22; KCNQ1 pot: inactive; KCNK3 block: -10.1*; hERG rescue: -10.8; KCNK9 block: -6.74*; KCNK3 confirm: 102.0*; KCNK3 uninduced: inactive

Results for COc1cc(CN(C)CC2CCCN(CCc3ccc(F)cc3)C2)c(Cl)cc1O (stereo not drawn) ?
KCNQ1 block: inactive; Kir21 inh: 0.83; KCNQ1 pot: inactive; KCNK3 block: -9.57*; hERG rescue: -8.8; KCNK9 block: inactive; KCNK3 confirm: 80.3*; KCNK3 uninduced: inactive

How did CCOc1ccccc1C(=O)NCC(=O)OCCOc1cccc(Cl)c1 do in these assays?
KCNQ1 block: inactive; Kir21 inh: 1.52; KCNQ1 pot: inactive; KCNK3 block: -10.1*; hERG rescue: -15.1; KCNK9 block: inactive; KCNK3 confirm: 99.7*; KCNK3 uninduced: inactive

What do the screens show for `CC(C)CC(c1nnnn1Cc1ccco1)N1CCN(c2cccc(Cl)c2)CC1` (stereo not drawn)?
KCNQ1 block: inactive; Kir21 inh: -0.43; KCNQ1 pot: inactive; KCNK3 block: -10.3*; hERG rescue: -4.6; KCNK9 block: inactive; KCNK3 confirm: 126.0*; KCNK3 uninduced: inactive

How did COc1cc(C(=O)Nc2ccccc2N2CCCCC2)cc(OC)c1OC do in these assays?
KCNQ1 block: inactive; Kir21 inh: 0.16; KCNQ1 pot: inactive; KCNK3 block: -10.2*; hERG rescue: -12.5; KCNK9 block: inactive; KCNK3 confirm: 126.0*; KCNK3 uninduced: 0.117*

How did CC1CCCCC1NC(=O)c1cc2c(=O)n3ccccc3nc2n1C (stereo not drawn) do in these assays?
KCNQ1 block: inactive; Kir21 inh: -0.25; KCNQ1 pot: inactive; KCNK3 block: inactive; hERG rescue: -10.9; KCNK9 block: inactive

Results for CC1(C)Cc2cccc(C(=O)NCc3ccco3)c2O1 ?
KCNQ1 block: inactive; Kir21 inh: 0.05; KCNQ1 pot: inactive; KCNK3 block: -11.3*; hERG rescue: -8.2; KCNK9 block: inactive; KCNK3 confirm: 105.3*; KCNK3 uninduced: inactive

What do the screens show for `CCCC(=O)Nc1ccc(-c2csc(N/N=C\c3ccncc3)n2)cc1`?
KCNQ1 block: inactive; Kir21 inh: 0.78; KCNQ1 pot: inactive; KCNK3 block: -8.8*; hERG rescue: -8.3; KCNK9 block: inactive; KCNK3 confirm: 106.7*; KCNK3 uninduced: 0.155*

Screens deposited in PubChem BioAssay by Johns Hopkins Ion Channel Center.
